Data reported in ChEMBL document CHEMBL1136992, “Further studies at neuropeptide s position 5: discovery of novel neuropeptide S receptor antagonists” (J Med Chem, 2009).
The source made the active and inactive calls. No cut-off for these calls is given here. Square brackets hold non-standard residues; d marks the D form. Peptide text beside a SMILES is read from it. * marks the point of attachment. d(tBuAla) = CC(C)(C)C[C@@H](N)C(=O)O; d(aThr) = C[C@@H](O)[C@@H](N)C(=O)O; dCha = N[C@H](CC1CCCCC1)C(=O)O; dChg = N[C@@H](C(=O)O)C1CCCCC1; dPen = CC(C)(S)[C@@H](N)C(=O)O; dPhg = N[C@@H](C(=O)O)c1ccccc1; dNva = CCC[C@@H](N)C(=O)O; tBu = CC(C)(C)*

Experiments:
Neuropeptide S receptor = molecular target: T1, Neuropeptide S receptor (Mus musculus, UniProt Q8BZP8); experiment: Agonist activity at mouse NPSR expressed in HEK293 cells by calcium mobilization assay; assay type: functional, cell-based
T1 sequence (Q8BZP8 whole entry): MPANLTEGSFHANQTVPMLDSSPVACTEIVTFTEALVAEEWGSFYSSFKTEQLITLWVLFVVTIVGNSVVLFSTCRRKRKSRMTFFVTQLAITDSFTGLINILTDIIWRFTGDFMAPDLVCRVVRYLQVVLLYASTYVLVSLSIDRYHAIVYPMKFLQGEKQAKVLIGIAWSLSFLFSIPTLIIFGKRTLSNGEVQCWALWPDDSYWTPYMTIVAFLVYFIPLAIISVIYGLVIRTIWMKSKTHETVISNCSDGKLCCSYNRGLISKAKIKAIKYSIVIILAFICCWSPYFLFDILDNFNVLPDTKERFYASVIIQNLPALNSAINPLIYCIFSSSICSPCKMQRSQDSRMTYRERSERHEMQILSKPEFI
In short: (§1)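 HEK293 cells stably expressing mouse NPSR; intracellular calcium mobilization measured after peptide addition, concentration-response curves giving pEC50 and Emax as % over basal. Mean of at least four separate experiments performed in duplicate.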

[1] = molecular target: T2, Neuropeptide S receptor (Mus musculus) (UniProt Q8BZP8); experiment: Agonist activity at mouse NPSR expressed in HEK293 cells up to 10 uM by calcium mobilization assay; assay type: functional, cell-based; in short: as §1
T2 sequence (whole entry): T1 sequence (Q8BZP8 whole entry)

[2] = molecular target: T2, Neuropeptide S receptor (Mus musculus); experiment: Antagonist activity at mouse NPSR expressed in HEK293 cells assessed as inhibition of NPS-induced response; assay type: functional, cell-based
In short: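 HEK293 cells stably expressing mouse NPSR, calcium mobilization. Inhibition response curves to test peptides against 30 nM NPS, run at 37 °C with three up-and-down mixing cycles right after antagonist injection to aid diffusion. Mean of at least four separate experiments performed in duplicate.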

[3] = molecular target: T3, Neuropeptide S receptor (Homo sapiens) (UniProt Q6W5P4); conditions: HEK293
T3 sequence (whole entry): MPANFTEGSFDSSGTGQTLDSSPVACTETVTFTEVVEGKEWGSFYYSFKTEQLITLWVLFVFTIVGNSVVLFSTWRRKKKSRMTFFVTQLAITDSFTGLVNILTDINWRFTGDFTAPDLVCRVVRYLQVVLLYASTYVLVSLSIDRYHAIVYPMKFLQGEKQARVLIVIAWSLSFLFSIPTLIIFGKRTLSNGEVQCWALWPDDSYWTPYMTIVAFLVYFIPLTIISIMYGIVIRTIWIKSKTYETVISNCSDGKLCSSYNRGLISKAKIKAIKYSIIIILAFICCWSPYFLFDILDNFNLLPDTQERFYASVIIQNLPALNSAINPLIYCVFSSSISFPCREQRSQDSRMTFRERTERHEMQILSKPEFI

Molecule	EC50 (Neuropeptide S receptor) [nM]	Emax [1]	other results
CCC[C@@H](NC(=O)[C@H](CC(N)=O)NC(=O)[C@H](CCCN=C(N)N)NC(=O)[C@H](Cc1ccccc1)NC(=O)[C@@H](N)CO)C(=O)N[C@H](C(=O)NCC(=O)N[C@H](C(=O)NCC(=O)N[C@@H](CCSC)C(=O)N[C@@H](CCCCN)C(=O)N[C@@H](CCCCN)C(=O)N[C@H](C(=O)N[C@@H](CO)C(=O)N[C@@H](Cc1ccccc1)C(=O)N[C@@H](CCC(N)=O)C(=O)N[C@@H](CCCN=C(N)N)C(=O)N[C@@H](C)C(=O)N[C@@H](CCCCN)C(=O)O)[C@@H](C)O)[C@@H](C)O)C(C)C (H-SFRN[dNva]VGTGMKKTSFQRAK-OH)	2690	–	–
H-SFRNGVGTGMKKTSFQRAKS-OH [NEUROPEPTIDE S]	4.79	–	–
CSCC[C@H](NC(=O)CNC(=O)[C@@H](NC(=O)CNC(=O)[C@@H](NC(=O)[C@H](NC(=O)[C@H](CC(N)=O)NC(=O)[C@H](CCCNC(=N)N)NC(=O)[C@H](Cc1ccccc1)NC(=O)[C@@H](N)CO)C(C)(C)S)C(C)C)[C@@H](C)O)C(=O)N[C@@H](CCCCN)C(=O)N[C@@H](CCCCN)C(=O)N[C@H](C(=O)N[C@@H](CO)C(=O)N[C@@H](Cc1ccccc1)C(=O)N[C@@H](CCC(N)=O)C(=O)N[C@@H](CCCNC(=N)N)C(=O)N[C@@H](C)C(=O)N[C@@H](CCCCN)C(=O)O)[C@@H](C)O (H-SFRN[dPen]VGTGMKKTSFQRAK-OH)	–	inactive	–
CSCC[C@H](NC(=O)CNC(=O)[C@@H](NC(=O)CNC(=O)[C@@H](NC(=O)[C@@H](CSC(C)(C)C)NC(=O)[C@H](CC(N)=O)NC(=O)[C@H](CCCNC(=N)N)NC(=O)[C@H](Cc1ccccc1)NC(=O)[C@@H](N)CO)C(C)C)[C@@H](C)O)C(=O)N[C@@H](CCCCN)C(=O)N[C@@H](CCCCN)C(=O)N[C@H](C(=O)N[C@@H](CO)C(=O)N[C@@H](Cc1ccccc1)C(=O)N[C@@H](CCC(N)=O)C(=O)N[C@@H](CCCNC(=N)N)C(=O)N[C@@H](C)C(=O)N[C@@H](CCCCN)C(=O)N[C@@H](CO)C(=O)O)[C@@H](C)O (H-SFRN[dC](tBu)VGTGMKKTSFQRAKS-OH)	–	–	pKb [2]: 6.5
CC[C@H](C)C(NC(=O)[C@H](CC(N)=O)NC(=O)[C@H](CCCNC(=N)N)NC(=O)[C@H](Cc1ccccc1)NC(=O)[C@@H](N)CO)C(=O)N[C@H](C(=O)NCC(=O)N[C@H](C(=O)NCC(=O)N[C@@H](CCSC)C(=O)N[C@@H](CCCCN)C(=O)N[C@@H](CCCCN)C(=O)N[C@H](C(=O)N[C@@H](CO)C(=O)N[C@@H](Cc1ccccc1)C(=O)N[C@@H](CCC(N)=O)C(=O)N[C@@H](CCCNC(=N)N)C(=O)N[C@@H](C)C(=O)N[C@@H](CCCCN)C(=O)O)[C@@H](C)O)[C@@H](C)O)C(C)C (single isomer, unassigned)	–	inactive	–
CC[C@@H](C)[C@@H](NC(=O)[C@H](CC(N)=O)NC(=O)[C@H](CCCNC(=N)N)NC(=O)[C@H](Cc1ccccc1)NC(=O)[C@@H](N)CO)C(=O)N[C@H](C(=O)NCC(=O)N[C@H](C(=O)NCC(=O)N[C@@H](CCSC)C(=O)N[C@@H](CCCCN)C(=O)N[C@@H](CCCCN)C(=O)N[C@H](C(=O)N[C@@H](CO)C(=O)N[C@@H](Cc1ccccc1)C(=O)N[C@@H](CCC(N)=O)C(=O)N[C@@H](CCCNC(=N)N)C(=O)N[C@@H](C)C(=O)N[C@@H](CCCCN)C(=O)O)[C@@H](C)O)[C@@H](C)O)C(C)C (H-SFRN[dI]VGTGMKKTSFQRAK-OH)	–	inactive	–
CSCC[C@H](NC(=O)CNC(=O)[C@@H](NC(=O)CNC(=O)[C@@H](NC(=O)[C@H](NC(=O)[C@H](CC(N)=O)NC(=O)[C@H](CCCN=C(N)N)NC(=O)[C@H](Cc1ccccc1)NC(=O)[C@@H](N)CO)c1ccccc1)C(C)C)[C@@H](C)O)C(=O)N[C@@H](CCCCN)C(=O)N[C@@H](CCCCN)C(=O)N[C@H](C(=O)N[C@@H](CO)C(=O)N[C@@H](Cc1ccccc1)C(=O)N[C@@H](CCC(N)=O)C(=O)N[C@@H](CCCN=C(N)N)C(=O)N[C@@H](C)C(=O)N[C@@H](CCCCN)C(=O)O)[C@@H](C)O (H-SFRN[dPhg]VGTGMKKTSFQRAK-OH)	661	–	–
O=C(NCc1ccc(F)cc1)N1CCN2C(=O)OC(c3ccccc3)(c3ccccc3)C2C1 (stereo not given)	–	–	pKb [3]: 7.5
CSCC[C@H](NC(=O)CNC(=O)[C@@H](NC(=O)CNC(=O)[C@@H](NC(=O)[C@H](NC(=O)[C@H](CC(N)=O)NC(=O)[C@H](CCCNC(=N)N)NC(=O)[C@H](Cc1ccccc1)NC(=O)[C@@H](N)CO)C1CCCCC1)C(C)C)[C@@H](C)O)C(=O)N[C@@H](CCCCN)C(=O)N[C@@H](CCCCN)C(=O)N[C@H](C(=O)N[C@@H](CO)C(=O)N[C@@H](Cc1ccccc1)C(=O)N[C@@H](CCC(N)=O)C(=O)N[C@@H](CCCNC(=N)N)C(=O)N[C@@H](C)C(=O)N[C@@H](CCCCN)C(=O)O)[C@@H](C)O (H-SFRN[dChg]VGTGMKKTSFQRAK-OH)	–	inactive	–
CSCC[C@H](NC(=O)CNC(=O)[C@@H](NC(=O)CNC(=O)[C@@H](NC(=O)[C@@H](CC1CCCCC1)NC(=O)[C@H](CC(N)=O)NC(=O)[C@H](CCCNC(=N)N)NC(=O)[C@H](Cc1ccccc1)NC(=O)[C@@H](N)CO)C(C)C)[C@@H](C)O)C(=O)N[C@@H](CCCCN)C(=O)N[C@@H](CCCCN)C(=O)N[C@H](C(=O)N[C@@H](CO)C(=O)N[C@@H](Cc1ccccc1)C(=O)N[C@@H](CCC(N)=O)C(=O)N[C@@H](CCCNC(=N)N)C(=O)N[C@@H](C)C(=O)N[C@@H](CCCCN)C(=O)O)[C@@H](C)O (H-SFRN[dCha]VGTGMKKTSFQRAK-OH)	–	inactive	–
CSCC[C@H](NC(=O)CNC(=O)[C@@H](NC(=O)CNC(=O)[C@@H](NC(=O)[C@H](NC(=O)[C@H](CC(N)=O)NC(=O)[C@H](CCCNC(=N)N)NC(=O)[C@H](Cc1ccccc1)NC(=O)[C@@H](N)CO)C(C)C)C(C)C)[C@@H](C)O)C(=O)N[C@@H](CCCCN)C(=O)N[C@@H](CCCCN)C(=O)N[C@H](C(=O)N[C@@H](CO)C(=O)N[C@@H](Cc1ccccc1)C(=O)N[C@@H](CCC(N)=O)C(=O)N[C@@H](CCCNC(=N)N)C(=O)N[C@@H](C)C(=O)N[C@@H](CCCCN)C(=O)N[C@@H](CO)C(=O)O)[C@@H](C)O (H-SFRN[dV]VGTGMKKTSFQRAKS-OH)	–	inactive	pKb [2]: 6.54
CSCC[C@H](NC(=O)CNC(=O)[C@@H](NC(=O)CNC(=O)[C@@H](NC(=O)[C@@H](CC(C)(C)C)NC(=O)[C@H](CC(N)=O)NC(=O)[C@H](CCCN=C(N)N)NC(=O)[C@H](Cc1ccccc1)NC(=O)[C@@H](N)CO)C(C)C)[C@@H](C)O)C(=O)N[C@@H](CCCCN)C(=O)N[C@@H](CCCCN)C(=O)N[C@H](C(=O)N[C@@H](CO)C(=O)N[C@@H](Cc1ccccc1)C(=O)N[C@@H](CCC(N)=O)C(=O)N[C@@H](CCCN=C(N)N)C(=O)N[C@@H](C)C(=O)N[C@@H](CCCCN)C(=O)O)[C@@H](C)O (H-SFRN[d(tBuAla)]VGTGMKKTSFQRAK-OH)	1660	–	–
CSCC[C@H](NC(=O)CNC(=O)[C@@H](NC(=O)CNC(=O)[C@@H](NC(=O)[C@H](NC(=O)[C@H](CC(N)=O)NC(=O)[C@H](CCCNC(=N)N)NC(=O)[C@H](Cc1ccccc1)NC(=O)[C@@H](N)CO)[C@@H](C)O)C(C)C)[C@@H](C)O)C(=O)N[C@@H](CCCCN)C(=O)N[C@@H](CCCCN)C(=O)N[C@H](C(=O)N[C@@H](CO)C(=O)N[C@@H](Cc1ccccc1)C(=O)N[C@@H](CCC(N)=O)C(=O)N[C@@H](CCCNC(=N)N)C(=O)N[C@@H](C)C(=O)N[C@@H](CCCCN)C(=O)O)[C@@H](C)O (H-SFRN[d(aThr)]VGTGMKKTSFQRAK-OH)	–	inactive	–
CSCC[C@H](NC(=O)CNC(=O)[C@@H](NC(=O)CNC(=O)[C@@H](NC(=O)[C@H](NC(=O)[C@H](CC(N)=O)NC(=O)[C@H](CCCNC(=N)N)NC(=O)[C@H](Cc1ccccc1)NC(=O)[C@@H](N)CO)[C@H](C)O)C(C)C)[C@@H](C)O)C(=O)N[C@@H](CCCCN)C(=O)N[C@@H](CCCCN)C(=O)N[C@H](C(=O)N[C@@H](CO)C(=O)N[C@@H](Cc1ccccc1)C(=O)N[C@@H](CCC(N)=O)C(=O)N[C@@H](CCCNC(=N)N)C(=O)N[C@@H](C)C(=O)N[C@@H](CCCCN)C(=O)O)[C@@H](C)O (H-SFRN[dT]VGTGMKKTSFQRAK-OH)	794	–	–
